Test results taken from paper PMC4834983 (Journal of medicinal chemistry, 2015).

Key:
pYStat3 = experiment: Immunoblotting of pStat3 in treated U251MG cells; format: cell-based, human; details: for effect on pStat3 in treated tumor cells: 5 μM, glioma cells, immunoblotting
Method in brief: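 Whole-cell lysates from U251MG cells given test compound at 5 μM for 0–24 h, or at 0–5 μM for 2 h. Immunoblotted for pY705Stat3 and total Stat3, with GAPDH as loading reference.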

Stat3:Stat3 = Stat3:Stat3 (Mus musculus, UniProt P42227); experiment: Cell-free EMSA, nuclear extracts pre-incubated with compound, hSIE probe; format: biochemical; details: for Stat3:Stat3/DNA-binding activity (complexation), cell-free EMSA: 5 μM, 30 min pre-incubation, NIH3T3/v-Src nuclear extracts
U251MG cells = experiment: CyQuant cell proliferation assay; format: cell-based, human; details: for activity against U251MG cell growth: 5 μM; for IC50: Homo sapiens, U-251, 72 h, read-out: IC50 cell proliferation U251MG
Method in brief: (§1)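 CyQuant DNA-dye proliferation assay on cultured cells after 72 h exposure to test compound. Viability expressed relative to DMSO-treated control cells.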

Stat3 = Stat3 DNA-binding activity/EMSA of nuclear extracts from treated glioma cells; format: cell-based, human; details: for effect on Stat3 DNA-binding activity in treated tumor cells: 5 μM, glioma cells, EMSA; for IC50: Homo sapiens, U-251, read-out: IC50 Stat3 DNA-binding activity in treated cells
MDA-MB-231 cells = experiment: CyQuant cell proliferation assay; format: cell-based, human; details: for effect on MDA-MB-231 cell growth: 5 μM
Method in brief: as §1

SF295 cells = experiment: CyQuant cell proliferation assay; format: cell-based; details: Homo sapiens, SF-295, 72 h, read-out: IC50 cell proliferation SF295
Method in brief: as §1

U373MG cells = experiment: CyQuant cell proliferation assay; format: cell-based; details: Homo sapiens, U373 MG, 72 h, read-out: IC50 cell proliferation U373MG
Method in brief: as §1

MCF-7 cells = experiment: CyQuant cell proliferation assay; format: cell-based; details: Homo sapiens, MCF7, 72 h, read-out: IC50 cell proliferation MCF-7
Method in brief: as §1

Stat1:Stat1 = target: T1, Stat1:Stat1 (Mus musculus, UniProt P42225); experiment: Cell-free EMSA, EGF-stimulated NIH3T3/hEGFR nuclear extracts; format: biochemical; details: 5 μM, 30 min pre-incubation
T1 sequence (P42225 2-749 limits assumed): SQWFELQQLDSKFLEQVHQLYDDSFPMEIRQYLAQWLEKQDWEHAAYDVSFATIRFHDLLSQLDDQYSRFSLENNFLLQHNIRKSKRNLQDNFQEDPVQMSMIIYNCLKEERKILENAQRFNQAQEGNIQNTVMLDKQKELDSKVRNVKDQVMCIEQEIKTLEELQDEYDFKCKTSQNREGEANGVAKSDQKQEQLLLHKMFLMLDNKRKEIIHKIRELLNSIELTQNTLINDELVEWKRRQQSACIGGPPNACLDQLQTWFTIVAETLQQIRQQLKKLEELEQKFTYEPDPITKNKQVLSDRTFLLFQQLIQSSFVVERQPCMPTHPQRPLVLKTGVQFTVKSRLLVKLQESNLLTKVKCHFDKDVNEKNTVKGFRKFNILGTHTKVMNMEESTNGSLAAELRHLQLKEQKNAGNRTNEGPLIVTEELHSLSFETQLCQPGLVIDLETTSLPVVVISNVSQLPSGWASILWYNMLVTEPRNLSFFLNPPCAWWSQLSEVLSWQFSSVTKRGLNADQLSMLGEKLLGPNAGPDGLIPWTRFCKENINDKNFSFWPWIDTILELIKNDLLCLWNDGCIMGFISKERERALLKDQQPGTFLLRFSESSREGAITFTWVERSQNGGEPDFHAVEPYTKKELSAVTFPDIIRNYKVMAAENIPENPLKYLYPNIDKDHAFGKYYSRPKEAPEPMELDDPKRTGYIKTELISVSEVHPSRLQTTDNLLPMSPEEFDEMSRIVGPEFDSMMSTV
Method in brief: (§2)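 Nuclear extracts from EGF-stimulated NIH3T3/hEGFR fibroblasts, containing active Stat1, Stat3 and Stat5, preincubated with 5 μM test compound for 30 min at room temperature. Then incubated 30 min with 32P-labelled probe before EMSA: hSIE (Stat1/Stat3 binding) or MGFe (bovine β-casein element; Stat1/Stat5 binding). STAT:DNA bands quantified as percent of control.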

Stat5:Stat5 = experiment: Cell-free EMSA, EGF-stimulated NIH3T3/hEGFR nuclear extracts, MGFe probe; format: biochemical, mouse; details: 5 μM, 30 min pre-incubation
Method in brief: as §2

Sequence of Stat3:Stat3 (P42227 2-770 limits assumed): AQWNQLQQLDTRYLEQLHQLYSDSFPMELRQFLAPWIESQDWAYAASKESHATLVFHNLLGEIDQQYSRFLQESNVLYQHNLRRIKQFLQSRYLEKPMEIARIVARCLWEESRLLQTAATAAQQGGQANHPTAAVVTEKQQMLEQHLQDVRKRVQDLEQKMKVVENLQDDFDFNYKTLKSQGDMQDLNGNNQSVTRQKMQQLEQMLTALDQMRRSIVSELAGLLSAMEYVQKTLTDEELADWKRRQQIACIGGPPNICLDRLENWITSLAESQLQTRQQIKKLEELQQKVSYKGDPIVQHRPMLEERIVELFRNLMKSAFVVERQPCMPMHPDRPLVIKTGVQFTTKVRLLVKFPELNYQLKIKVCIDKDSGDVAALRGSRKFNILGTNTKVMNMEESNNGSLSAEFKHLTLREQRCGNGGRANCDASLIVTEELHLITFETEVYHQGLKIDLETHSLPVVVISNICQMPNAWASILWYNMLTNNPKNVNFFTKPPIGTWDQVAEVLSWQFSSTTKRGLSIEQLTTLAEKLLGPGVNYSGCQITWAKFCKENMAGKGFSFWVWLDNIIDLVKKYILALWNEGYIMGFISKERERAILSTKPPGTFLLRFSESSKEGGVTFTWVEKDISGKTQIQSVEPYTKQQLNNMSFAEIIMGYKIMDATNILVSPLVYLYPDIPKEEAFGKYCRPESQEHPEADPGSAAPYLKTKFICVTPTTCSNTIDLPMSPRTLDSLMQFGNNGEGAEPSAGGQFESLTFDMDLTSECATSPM

| SMILES | effect on pStat3 in treated tumor cells (pYStat3) | Stat3:Stat3/DNA-binding activity (complexation), cell-free EMSA (Stat3:Stat3) | activity against U251MG cell growth (U251MG cells) | effect on Stat3 DNA-binding activity in treated tumor cells (Stat3) | further results |
| --- | --- | --- | --- | --- | --- |
| C[C@@H]1C[C@H](O)C2=C(CO)C(=O)O/C2=C/[C@@]2(C)CC[C@]1(O)O2 [Compound 14] | little impact | only weakly inhibited |  |  |  |
| C=C(C)C(=O)O[C@H]1C[C@@H](C)[C@]2(OC)CC[C@](C)(/C=C3/OC(=O)C(CO)=C31)O2 [Compound 28] | little impact | only weakly inhibited |  |  |  |
| CC(C)=CCCC(C)CC(=O)OCC1=C2/C(=C\[C@@]3(C)CC[C@](O)(O3)[C@H](C)C[C@@H]2O)OC1=O (stereo partly drawn) [Compound 33] | suppressed | diminished | retained or improved the inhibitory potency | suppressed | IC50 (U251MG cells): 1000 to 1200 nM; IC50 (Stat3): 500 to 2500 nM |
| C/C=C(\C)C(=O)O[C@H]1C[C@@H](C)[C@]2(O)CC[C@](C)(/C=C3/OC(=O)C(CO)=C31)O2 [Compound 8] | little impact | only weakly inhibited |  |  |  |
| C/C(=C\CO)C(=O)O[C@H]1C[C@@H](C)[C@]2(O)CC[C@](C)(/C=C3/OC(=O)C(CO)=C31)O2 [Compound 21] | little impact | only weakly inhibited |  |  |  |
| C=C1C(=O)O[C@H]2[C@H]1CC/C(C)=C/CC[C@@]1(C)O[C@@H]21 [parthenolide, reference compound] |  |  |  |  | cell growth activity, control compounds (U251MG cells; panel of cell lines, Fig. S5E(i)): poorly-active or non-specific in activity; Stat3 activity in tumor cells, control compounds (pYStat3; Fig. S5E(ii)): did not inhibit |
| C=C(C)C(=O)O[C@H]1C[C@@H](C)[C@]2(O)CC[C@](C)(/C=C3/OC(=O)C(COC(C)=O)=C31)O2 [Compound 7] | strongly inhibited | diminished |  | strongly inhibited | IC50 (MDA-MB-231 cells; Homo sapiens, MDA-MB-231, 72 h, read-out: IC50 cell proliferation MDA-MB-231): 5200 to 9100 nM; IC50 (SF295 cells): 7400 to 18300 nM; IC50 (U373MG cells): 6600 to 8200 nM; IC50 (MCF-7 cells): 4800 to 9600 nM; effect on Stat1:Stat1 activity, cell-free EMSA (Stat1:Stat1): weak effects; effect on Stat5:Stat5 activity, cell-free EMSA (Stat5:Stat5): weak effects |
| C[C@@H]1C[C@H](O)C2=C(COC(=O)/C=C/c3ccc(C(F)(F)F)cc3)C(=O)O/C2=C/[C@@]2(C)CC[C@]1(O)O2 [Compound 35] |  | diminished | retained or improved the inhibitory potency |  |  |
| CC(C)=CCC/C(C)=C/C(=O)OCC1=C2/C(=C\[C@@]3(C)CC[C@](O)(O3)[C@H](C)C[C@@H]2O)OC1=O [Compound 31] | suppressed | diminished | retained or improved the inhibitory potency | suppressed | IC50 (U251MG cells): 1000 to 1200 nM; IC50 (Stat3): 500 to 2500 nM; effect on Stat1:Stat1 activity, cell-free EMSA (Stat1:Stat1): moderate effect |
| CCC(C)C(=O)OCC1=C2/C(=C\[C@@]3(C)CC[C@](O)(O3)[C@H](C)C[C@@H]2O)OC1=O (stereo partly drawn) [Compound 29] | little effect | moderate inhibitory effects | weakly-active or inactive |  |  |
| C[C@@H]1C[C@H](O)C2=C(COC(=O)/C=C/c3ccc(F)cc3)C(=O)O/C2=C/[C@@]2(C)CC[C@]1(O)O2 [Compound 34] |  | diminished | retained or improved the inhibitory potency |  | effect on MDA-MB-231 cell growth (MDA-MB-231 cells): strongly inhibited |
| C/C=C(/C)C(=O)O[C@H]1C[C@@H](C)[C@]2(O)CC[C@](C)(/C=C3/OC(=O)C(CO)=C31)O2 [Compound 19] | little impact | only weakly inhibited |  |  |  |
| C[C@@H]1C[C@H](O)C2=C(COC(=O)CCc3ccccc3)C(=O)O/C2=C/[C@@]2(C)CC[C@]1(O)O2 [Compound 36] | suppressed | diminished | retained or improved the inhibitory potency | suppressed | IC50 (U251MG cells): 1000 to 1200 nM; IC50 (Stat3): 500 to 2500 nM |
| CC(C)=CC(=O)OCC1=C2/C(=C\[C@@]3(C)CC[C@](O)(O3)[C@H](C)C[C@@H]2O)OC1=O [Compound 32] | moderate effect | diminished | weakly-active or inactive |  |  |
| CCCC(CCC)C(=O)OCC1=C2/C(=C\[C@@]3(C)CC[C@](O)(O3)[C@H](C)C[C@@H]2O)OC1=O [Compound 37] |  | diminished | retained or improved the inhibitory potency |  | effect on MDA-MB-231 cell growth (MDA-MB-231 cells): strongly inhibited |
| CCN1C(=O)C=CC1=O [NEM, N-ethylmaleimide, reference compound] |  |  |  |  | Stat3:Stat3/DNA complexation, dose-dependent (Stat3:Stat3; Fig. S3B): inhibits |
| C/C=C(\C)C(=O)OCC1=C2/C(=C\[C@@]3(C)CC[C@](OC)(O3)[C@H](C)C[C@@H]2OC(=O)/C(C)=C/C)OC1=O [Compound 39] | suppressed | diminished | retained or improved the inhibitory potency | suppressed | effect on MDA-MB-231 cell growth (MDA-MB-231 cells): strongly inhibited; IC50 (Stat3): 500 to 2500 nM |
| C=C(C)C(=O)O[C@H]1C[C@@H](C)[C@]2(O)CC[C@](C)(/C=C3/OC(=O)C(CO)=C31)O2 [Compound 18] | little impact | only weakly inhibited |  |  |  |
| C/C=C(\C)C(=O)O[C@H]1C[C@@H](C)[C@]2(OC)CC[C@](C)(/C=C3/OC(=O)C(COC(=O)/C=C/c4ccccc4)=C31)O2 [Compound 40] |  | moderate inhibitory effects | retained or improved the inhibitory potency |  | effect on MDA-MB-231 cell growth (MDA-MB-231 cells): strongly inhibited |
| C[C@@H]1C[C@H](O)C2=C(COC(=O)/C=C/c3ccccc3)C(=O)O/C2=C/[C@@]2(C)CC[C@]1(O)O2 [Compound 30] | suppressed | diminished | retained or improved the inhibitory potency | suppressed | IC50 (U251MG cells): 1000 to 1200 nM; IC50 (Stat3): 500 to 2500 nM |
